Assay results published in article PMC5679024 (ACS chemical neuroscience, 2017).
Non-standard residues stand in square brackets, D forms with d. Residues, ends and D or L forms follow the SMILES beside them.

B1: mMC4R with C-terminal NanoLuc or HaloTag (NanoBRET constructs) (receptor, mouse, UniProt P56450 1-332, looked up)
chain: MNSTHHHGMYTSLHLWNRSSYGLHGNASESLGKGHPDGGCYEQLFVSPEVFVTLGVISLLENILVIVAIAKNKNLHSPMYFFICSLAVADMLVSVSNGSETIVITLLNSTDTDAQSFTVNIDNVIDSVICSSLLASICSLLSIAVDRYFTIFYALQYHNIMTVRRVGIIISCIWAACTVSGVLFIIYSDSSAVIICLISMFFTMLVLMASLYVHMFLMARLHIKRIAVLPGTGTIRQGTNMKGAITLTILIGVFVVCWAPFFLHLLFYISCPQNPYCVCFMSHFNLYLILIMCNAVIDPLIYALRSQELRKTFKEIICFYPLGGICELSSRY
B2: mMC3R with C-terminal NanoLuc or HaloTag (NanoBRET constructs) (receptor, mouse, UniProt P33033 1-323, looked up)
chain: MNSSCCLSSVSPMLPNLSEHPAAPPASNRSGSGFCEQVFIKPEVFLALGIVSLMENILVILAVVRNGNLHSPMYFFLCSLAAADMLVSLSNSLETIMIAVINSDSLTLEDQFIQHMDNIFDSMICISLVASICNLLAIAIDRYVTIFYALRYHSIMTVRKALTLIGVIWVCCGICGVMFIIYSESKMVIVCLITMFFAMVLLMGTLYIHMFLFARLHVQRIAVLPPAGVVAPQQHSCMKGAVTITILLGVFIFCWAPFFLHLVLIITCPTNPYCICYTAHFNTYLVLIMCNSVIDPLIYAFRSLELRNTFKEILCGCNSMNLG

Key:
[1] = In vitro mouse serum stability assay; format: in vitro ADME; conditions: for half-life / remaining at 0.5 h: serum
male mice = test: ICV fasting-refeeding paradigm, energy homeostasis in TSE metabolic cages; format: in vivo, mouse; conditions: 5 nmol ICV
Method in brief: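 Cannula-validated male mice were acclimated for one week in sealed TSE metabolic home cages (12 h light/dark, 23–25 °C) and tested in a cross-over design. Food was removed at lights out for a 22 h fast. At t=0, 2 h before lights out, mice received 5 nmol test compound or saline ICV and food was returned. Mice were watched visually for ≥2 h after dosing.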

[2] = biological target: mouse melanocortin 4 receptor, wildtype mMC4R, stably expressed on HEK293 cells (mouse) (UniProt P56450)
[3] = biological target: mouse melanocortin 3 receptor, mMC3R-Flag, stably expressed on HEK293 cells (mouse) (UniProt P33033)
FRET or BRET = biological target: the molecule itself; test: FRET or BRET
[4] = biological target: B2; test: FRET or BRET

CC(=O)N[C@@H](Cc1cnc[nH]1)C(=O)N[C@H](Cc1ccccc1)C(=O)N[C@@H](CCCN=C(N)N)C(=O)N[C@@H](Cc1c[nH]c2ccccc12)C(N)=O [CJL-1-14, Ac-His-DPhe-Arg-Trp-NH2]
remaining at 72 h, 10 µM ([1]; mouse serum): 12% | half-life [1]: 1010 min | adverse reactions, visual monitoring (male mice; at least 2 hours post treatment): no adverse reactions | ambulatory activity (male mice; fasting-refeeding): No significant effects

CC(=O)N[C@@H](Cc1cnc[nH]1)C(=O)N[C@H](Cc1ccccc1)C(=O)N[C@@H](CCCNC(=N)N)C(=O)N[C@@H](Cc1c[nH]c2ccccc12)C(=O)N1CCC[C@H]1C(=O)NCC(=O)N1CCC[C@H]1C(=O)NCC(=O)N1CCC[C@H]1C(=O)NCC(=O)N1CCC[C@H]1C(=O)NCC(=O)N1CCC[C@H]1C(=O)NCC(=O)N1CCC[C@H]1C(=O)NCC(=O)N[C@@H](Cc1cnc[nH]1)C(=O)N[C@H](Cc1ccccc1)C(=O)N[C@@H](CCCNC(=N)N)C(=O)N[C@@H](Cc1c[nH]c2ccccc12)C(N)=O [CJL-1-31, Ac-His-DPhe-Arg-Trp-(Pro-Gly)6-His-DPhe-Arg-Trp-NH2] (Ac-H[dF]RWPGPGPGPGPGPGH[dF]RW-NH2)
half-life [1]: 6 min | remaining at 0.5 h [1]: ≤ 2%

α-MSH (peptide)
Agonist cAMP Based Alpha Screen Results EC50 (nM), stable mMC4R cells [2]: 3.1 nM | Agonist cAMP Based Alpha Screen Results EC50 (nM), stable mMC3R cells [3]: 0.21 nM

N=C(N)NCCC[C@H](NC(=O)[C@@H](Cc1ccccc1)NC(=O)[C@H](Cc1cnc[nH]1)NC(=O)CNC(=O)[C@@H]1CCCN1C(=O)CNC(=O)[C@@H]1CCCN1C(=O)CNC(=O)[C@@H]1CCCN1C(=O)CNC(=O)[C@@H]1CCCN1C(=O)CNC(=O)[C@@H]1CCCN1C(=O)CNC(=O)[C@@H]1CCCN1)C(=O)N[C@@H](Cc1c[nH]c2ccccc12)C(N)=O [CJL-1-41, (Pro-Gly)6-His-DPhe-Arg-Trp-NH2] (H-PGPGPGPGPGPGH[dF]RW-NH2)
half-life [1]: 6 min | remaining at 0.5 h [1]: ≤ 2%

CC(=O)N[C@@H](Cc1cnc[nH]1)C(=O)N[C@H](Cc1ccccc1)C(=O)N[C@@H](CCCNC(=N)N)C(=O)N[C@@H](Cc1c[nH]c2ccccc12)C(=O)N1CCC[C@H]1C(=O)NCC(=O)N1CCC[C@H]1C(=O)NCC(=O)N1CCC[C@H]1C(=O)NCC(=O)N1CCC[C@H]1C(=O)NCC(=O)N1CCC[C@H]1C(=O)NCC(=O)N1CCC[C@H]1C(=O)NCC(N)=O [CJL-5-35-1, Ac-His-DPhe-Arg-Trp-(Pro-Gly)6-NH2] (Ac-H[dF]RWPGPGPGPGPGPG-NH2)
half-life [1]: 6 min | remaining at 0.5 h [1]: ≤ 2%

B1
BRET ratio (FRET or BRET): 100 mBU | BRET ratio [4]: 150 mBU

B2
BRET ratio (FRET or BRET): 90 mBU
